Laboratory results: ChEMBL document CHEMBL1122181 (J Med Chem, 1982)
Activity calls are given as the source filed them. The calls are words filed in the database; no cut-off is given here.

Key:
Mus musculus [1] = assay: Analgesic activity was determined by tail flick assay after subcutaneous administration in mice; Inactive; type: functional, organism-based
Mus musculus [2] = assay: Analgesic activity was determined by writhing test after subcutaneous administration in mice; type: functional; details: sc
Procedure, shortened: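 Phenylquinone-induced writhing; compound given subcutaneously in distilled water. Potency derived by probit analysis, reported with 95% confidence limits.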

Mus musculus [3] = assay: Analgesic activity was determined by tail flick assay after subcutaneous administration in mice; type: functional; details: sc
Procedure, shortened: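 Tail-flick method; compound given subcutaneously in normal saline. Potency derived by probit analysis, reported with 95% confidence limits.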

Structure (SMILES) | ED50 (Mus musculus [1]) | ED50 (Mus musculus [2]) | ED50 (Mus musculus [3])
CN1CCC23c4c5ccc(OC(C)(C)C)c4O[C@H]2[C@@H](O)C=CC3C1C5 (some centres not stated) | inactive | 26.8 mg/kg | 
CN1CCC23CCCCC2C1Cc1ccc(OC(C)(C)C)cc13 (configuration not stated) |  | 5 mg/kg | 5.81 mg/kg
CN1CC[C@]23CCCC[C@H]2[C@H]1Cc1ccc(O)cc13 [LEVORPHANOL] |  | 0.1 mg/kg | 1.3 mg/kg
COc1ccc2c(c1)C13CCCCC1C(C2)N(C)CC3 (stereo not drawn) [RACEMETHORPHAN] |  | 0.64 mg/kg | 6.78 mg/kg
COc1ccc2c3c1O[C@H]1[C@@H](O)C=C[C@H]4[C@@H](C2)N(C)CC[C@@]341 [CODEINE] |  | 2.3 mg/kg | 39 mg/kg
CN1CC[C@]23c4c5ccc(O)c4O[C@H]2[C@@H](O)C=C[C@H]3[C@H]1C5 [MORPHINE] |  | 0.46 mg/kg | 4.06 mg/kg
